Reference: ChEMBL document CHEMBL1147071, “Bisphosphonates as inhibitors of Trypanosoma cruzi hexokinase: kinetic and metabolic studies” (J Biol Chem, 2007)
Values after ≈ are worked out from the molar mass of the structure shown. Active and inactive are the calls of the source. The calls are words filed in the database; no cut-off is given here.

Legend:
[1] = test system: Trypanosoma cruzi; assay: Effect on endogenous Ergosta-5,7-dien-3beta-ol level in Trypanosoma cruzi epimastigotes at 20 uM; type: functional
Summary of the method: (§1)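 EP stock epimastigotes grown 120 h in LIT medium with 10% newborn calf serum at 28 °C, with or without compound at the stated concentration. Total lipids were extracted, and free sterols were separated from polar lipids by silicic acid column chromatography. Sterols were quantified by capillary gas-liquid chromatography and mass spectrometry and reported as mass percent of free sterols.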

[2] = target: T1, Hexokinase (Trypanosoma cruzi, UniProt Q8ST54); assay: Inhibition of Trypanosoma cruzi hexokinase in presence of ATP, 2 mM D-glucose and 3 mM MgCl2 by mixed inhibition assay
T1 sequence (Q8ST54 whole entry): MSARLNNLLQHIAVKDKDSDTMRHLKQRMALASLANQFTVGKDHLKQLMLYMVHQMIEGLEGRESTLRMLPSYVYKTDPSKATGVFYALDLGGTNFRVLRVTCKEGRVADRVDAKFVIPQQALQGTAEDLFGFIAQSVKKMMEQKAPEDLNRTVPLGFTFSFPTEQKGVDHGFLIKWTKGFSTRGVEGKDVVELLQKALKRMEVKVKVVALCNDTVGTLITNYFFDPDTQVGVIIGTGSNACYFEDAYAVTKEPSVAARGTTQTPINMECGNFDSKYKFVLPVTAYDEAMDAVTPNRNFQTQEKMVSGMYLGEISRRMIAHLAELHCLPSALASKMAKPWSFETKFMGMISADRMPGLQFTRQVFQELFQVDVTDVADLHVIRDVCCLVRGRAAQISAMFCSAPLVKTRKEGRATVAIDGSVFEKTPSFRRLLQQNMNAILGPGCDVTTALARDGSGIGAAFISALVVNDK

[3] = target: T1, Hexokinase; assay: Inhibition of glycosomal Trypanosoma cruzi hexokinase in presence of ATP, 2 mM D-glucose and 3 mM MgCl2
Summary of the method: (§2)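 Purified intact glycosomes from exponential-phase epimastigotes (latency typically >95%) were permeabilized with digitonin 25 µg mg-1 protein for 1 min, pelleted and resuspended in buffer A (sucrose 225 mM, KCl 20 mM, KH2PO4 10 mM, EDTA 5 mM, Tris-HCl 20 mM, MgCl2 1 mM, pH 7.2). Hexokinase was assayed by coupled NADP+ reduction at 340 nm. Against ATP: 2 mM D-glucose, 3 mM MgCl2. Against glucose: 1 mM ATP, 3 mM MgCl2. Kii and Kis were fitted.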

[4] = test system: Trypanosoma cruzi; assay: Inhibition of glucose consumption in Trypanosoma cruzi epimastigotes after 96 hrs; type: functional, organism-based
Summary of the method: (§3)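 Epimastigotes cultured in LIT medium at 28 °C with agitation, with or without 15 µM compound. Cell proliferation, medium glucose and ammonium (enzymatic assays) and medium pH were followed over time. Triplicates.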

[5] = test system: Trypanosoma cruzi; assay: Effect on endogenous Ergosta-5,7-24(24')-trien-3beta-ol level in Trypanosoma cruzi epimastigotes at 20 uM; type: functional; summary of the method: as §1
[6] = test system: Trypanosoma cruzi; assay: Effect on endogenous 24-ethyl-5,7-cholesta-dien-3beta-ol level in Trypanosoma cruzi epimastigotes at 20 uM; type: functional; summary of the method: as §1
[7] = target: T1, Hexokinase; assay: Inhibition of glycosomal Trypanosoma cruzi hexokinase in presence of ATP, 2 mM D-glucose and 3 mM MgCl2 by competitive inhibition assay; summary of the method: as §2
[8] = test system: Trypanosoma cruzi; assay: Reduction in proliferation of Trypanosoma cruzi epimastigotes at 15 uM; type: functional, organism-based; summary of the method: as §3
[9] = test system: Trypanosoma cruzi; assay: Effect on endogenous 24-methyl-5,7,22-cholesta-trien-3beta-ol level in Trypanosoma cruzi epimastigotes at 20 uM; type: functional; summary of the method: as §1
[10] = test system: Trypanosoma cruzi; assay: Effect on glucose consumption in digitonin permeablized Trypanosoma cruzi; type: functional, organism-based
Summary of the method: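 Resuspended with PEP 6 mM, ADP 6 mM, NaHCO3 7 mM and L-malate 1 mM. Preincubated 60 min at 28 °C with varying compound concentrations before 3 mM D-glucose was added. Medium glucose was assayed enzymatically every 15 min; IC50 determined.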

[11] = target: T1, Hexokinase; assay: Inhibition of Trypanosoma cruzi hexokinase in presence of D-glucose, 1 mM ATP and 3 mM MgCl2 by competitive inhibition assay
Summary of the method: (§4)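 Homogeneous hexokinase purified from exponential-phase epimastigotes. Activity measured spectrophotometrically by coupling to glucose-6-phosphate dehydrogenase and following NADP+ reduction at 340 nm; rates taken from the initial linear slope. Against ATP: 2 mM D-glucose, 3 mM MgCl2. Against D-glucose: 1 mM ATP, 3 mM MgCl2. Substrate and inhibitor were varied, and Kii and Kis were obtained from fitting plus secondary plots.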

[12] = target: T1, Hexokinase; assay: Inhibition of glycosomal Trypanosoma cruzi hexokinase in presence of D-glucose, 1 mM ATP and 3 mM MgCl2 by competitive inhibition assay; summary of the method: as §2
[13] = test system: Trypanosoma cruzi; assay: Effect on exogenous cholesterol level in Trypanosoma cruzi epimastigotes at 20 uM; type: functional; summary of the method: as §1
[14] = target: T1, Hexokinase; assay: Inhibition of glycosomal Trypanosoma cruzi hexokinase in presence of D-glucose, 1 mM ATP and 3 mM MgCl2; summary of the method: as §2
[15] = target: T1, Hexokinase; assay: Inhibition of Trypanosoma cruzi hexokinase in presence of ATP, 2 mM D-glucose and 3 mM MgCl2; summary of the method: as §4
[16] = test system: Trypanosoma cruzi; assay: Growth inhibition of Trypanosoma cruzi epimastigotes; type: functional, organism-based
Summary of the method: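 EP epimastigotes grown in LIT medium with 10% newborn calf serum at 28 °C, 120 rpm. Compound added from 100-fold stocks at 1-2 × 10^7 cells ml-1. Densities counted by particle counter and hemocytometer. Percent growth factor based on 96 h growth relative to untreated cells; IC50 from non-linear fit; MIC also reported. Triplicates.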

[17] = test system: Trypanosoma cruzi; assay: Effect on endogenous 24-ethyl-5,7,22-cholesta-trien-3beta-ol level in Trypanosoma cruzi epimastigotes at 20 uM; type: functional; summary of the method: as §1
[18] = test system: Trypanosoma cruzi; assay: Inhibition of glucose consumption in Trypanosoma cruzi epimastigotes after 120 hrs; type: functional, organism-based; summary of the method: as §3
[19] = test system: Trypanosoma cruzi; assay: Effect on endogenous Ergosta-7-24(24')-dien-3beta-ol level in Trypanosoma cruzi epimastigotes at 20 uM; type: functional; summary of the method: as §1
[20] = target: T1, Hexokinase; assay: Inhibition of Trypanosoma cruzi hexokinase in presence of D-glucose, 1 mM ATP and 3 mM MgCl2
Summary of the method: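 Hexokinase purified to homogeneity from exponential-phase T. cruzi epimastigotes. Activity was coupled to glucose-6-phosphate dehydrogenase and read as NADP+ reduction at 340 nm, with initial velocity taken from the slope, linear for at least 5 min. D-glucose was varied at fixed inhibitor levels with 1 mM ATP and 3 mM MgCl2. Kii and Kis came from fitting to a mixed-inhibition equation (intercept/slope secondary plots).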

[21] = test system: Trypanosoma cruzi; assay: Effect on endogenous 24-ethyl-5,7-cholesta-dien-3beta-ol level in Trypanosoma cruzi epimastigotes at 100 uM; type: functional; summary of the method: as §1
[22] = test system: Trypanosoma cruzi; assay: Effect on exogenous cholesterol level in Trypanosoma cruzi epimastigotes at 100 uM; type: functional; summary of the method: as §1
[23] = test system: Trypanosoma cruzi; assay: Effect on endogenous 24-ethyl-5,7-cholesta-dien-3beta-ol level in Trypanosoma cruzi epimastigotes at 50 uM; type: functional; summary of the method: as §1
[24] = test system: Trypanosoma cruzi; assay: Effect on exogenous cholesterol level in Trypanosoma cruzi epimastigotes at 50 uM; type: functional; summary of the method: as §1
[25] = test system: Trypanosoma cruzi; assay: Effect on endogenous 24-ethyl-5,7,22-cholesta-trien-3beta-ol level in Trypanosoma cruzi epimastigotes at 50 uM; type: functional; summary of the method: as §1

Ki [2] [µM]	Ki [3] [µM]	Ki [7] [µM]	IC50 [10] [µM]	Ki [11] [µM]	Ki [12] [µM]	Ki [14] [µM]	Ki [15] [µM]	IC50 [16] [µM]	MIC [16] [µM]	SMILES	Activity [1] [%]	Activity [5] [%]	Activity [6] [%]	Activity [8]	Activity [9] [%]	Activity [13] [%]	Activity [17] [%]	other results
1.7	1.7	1.2	0.62	0.5	2.4	4.3	2.8	6.4	20 (≈ 7.69 µg/mL)	CCn1c2ccccc2c2cc(NC(P(=O)(O)O)P(=O)(O)O)ccc21	26.3	3.8	8.4	Active	23.4	18.8	19.3	Activity [4]: Active
0.6		2.6	1.2	0.4	2.9	10.6	1.2	7	20 (≈ 6.92 µg/mL)	O=P(O)(O)C(Nc1cccc(Br)c1)P(=O)(O)O	18	6	3.4	Active	31	21.3	18.3	Activity [18]: Active; Activity [19]: 2%
2.8	10.5	11.4	10.3	3.3	3.4	43.9	4.3	40.6	200 (≈ 56.6 µg/mL)	O=P(O)(O)C(O)(Cc1ccncc1)P(=O)(O)O								Ki [20]: 6 µM; Activity [21]: 6.7%; Activity [22]: 93.3%; Activity [23]: 14.5%; Activity [24]: 70.9%; Activity [25]: 14.6%
